From PubChem BioAssay
HCV NS3 hel inh: HCV NS3 helicase inhibition; AID 1800; 290,000 compounds, 0.56% hits; NS3 helicase DNA unwinding, Cy5 molecular beacon fluorescence; inhibition, % at 10.9 µM;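 active = inhibition above the mean of all tested compounds plus 3 SD, set per campaign, cut at about 35% in these data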;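 also: 0% = DMSO wells and 100% = thioflavine S control wells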
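Compound dosing – single dose, 10.9 µM nominal final, DMSO 0.8% final · System – NS3 helicase fragment of HCV · Buffer or medium – MOPS pH 6.5, MgCl2, DTT, Tween20, BSA · Signal – Cy5 beacon fluorescence read at start and 1 h · Also added – annealed dual-labelled DNA beacon duplex, ATP-started · Schedule – 1 h at 25 °C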
TAAR1 antagonist: antagonists of human TAAR1. inhibition, % at 3 µM. 360,000 compounds, 1.5% hits. CHO RD-HGA16 TAAR1, Fluo-8 calcium fluorescence, antagonist. AID 624466;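 active = inhibition above a per-plate cutoff, the mean inhibition of test compounds on that plate plus 3 SD, cut at about 49% in these data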;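 also: 0% = DMSO plus EC80 beta-PEA response and 100% = DMSO alone without agonist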
Target sequence (Q96RJ0 whole entry, looked up): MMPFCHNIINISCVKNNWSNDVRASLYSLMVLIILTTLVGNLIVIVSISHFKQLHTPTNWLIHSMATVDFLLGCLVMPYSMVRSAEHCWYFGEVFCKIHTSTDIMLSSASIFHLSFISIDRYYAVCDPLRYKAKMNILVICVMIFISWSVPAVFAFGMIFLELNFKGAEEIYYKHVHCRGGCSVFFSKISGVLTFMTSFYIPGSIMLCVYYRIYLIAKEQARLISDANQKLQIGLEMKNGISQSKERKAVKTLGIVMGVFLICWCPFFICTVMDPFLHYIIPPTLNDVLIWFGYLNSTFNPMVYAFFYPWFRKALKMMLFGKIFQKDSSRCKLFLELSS
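System: RD-HGA16 CHO cells with stable hTAAR1 and Gα16 | Probe or stimulus: EC80 β-phenethylamine stimulus | Dosing: 3 µM, single point | Times: Dye loading 75 min at 37 °C, then 30 min room temperature | Measured by: Fluo-8 calcium-sensitive fluorescence | Read-out basis: % inhibition of agonist calcium response | Replicates: n of 1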
TAAR1 agonist: human TAAR1 agonism; Q96RJ0; 360,000 compounds, 0.99% hits; CHO RD-HGA16 TAAR1, Fluo-8 calcium fluorescence; vehicle wells 0%, saturating PEA agonist 100%; activation, % at 3 µM; AID 624467;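 active = activation above the mean activation of all test compounds in the run plus 3 SD, cut at about 38% in these data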
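Repeats: no replicates (n 1) | Material: CHO-derived RD-HGA16 cells with stable Gα16 and human TAAR1 | Technique: Kinetic Fluo-8 calcium fluorescence | Schedule: 17-24 h seeding, 75 min 37 °C dye, 30 min RT | Evaluation: % activation from peak over basal fluorescence ratio, DMSO-to-PEA scaled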
rCAG binder: binds r(CAG) RNA repeats | r(CAG) RNA repeat, TO-PRO-1 dye displacement fluorescence | inhibition, % at 3 µM | 370,000 compounds, 1.3% hits;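 active = inhibition above the plate cutoff, the mean of all test compounds on that plate plus 3 SD, cut at about 35% in these data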;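 also: 0% = DMSO alone and 100% = 100 µM mitoxantrone as full dye displacement; higher means more dye released from RNA so lower well fluorescence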
core dimer inh: blocks dimerization of HCV core protein; AID 1899; 300,000 compounds, 0.33% hits; TR-FRET GST/Flag-core106 dimerization, 1536-well; inhibition, % at 5 µM;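 active = inhibition above the mean of all tested compounds plus 3 SD, set per screening campaign, cut at about 45% in these data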
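System: GST-tagged and Flag-tagged HCV core protein residues 1-106 / Input: core106 proteins, GST 13.5 nM and Flag 17 nM / Buffer or medium: KF-containing HEPES buffer, pH 7.45, DTT, CHAPS, BSA / Probe or stimulus: Eu-anti-GST and XL665-anti-Flag labelled anti-tag antibodies / Schedule: 4 h, 22.5 °C incubation / Technique: TR-FRET 671 and 617 nm emission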
* = called active by the depositor. Only some compounds are listed: those with a hit (about 3.7% of all), similar ones and a draw of the others.

CCOC(=O)[C@]12CCCC=C1N(Cc1ccc(OC)cc1)C(=O)[C@@H]2CC(=O)N1CCC(c2ccccc2)CC1 was read as rCAG binder 2.
Screening Cc1ccc(C(c2sc3ncnn3c2O)N2CCCCC2)cc1 (stereo not drawn) returned HCV NS3 hel inh -1, TAAR1 antagonist -16, TAAR1 agonist -1, rCAG binder 4 and core dimer inh 10.
For CCN(C)C(=O)CNc1nnnn1-c1ccccc1 the results were rCAG binder 0.
COc1ccc2sc(-c3ccc(SC)cc3)c(-c3ccc(O)cc3)c2c1 was read as TAAR1 antagonist 58*, TAAR1 agonist 20 and rCAG binder 7.
`Cc1cc(C)nc(SCC(=O)Nc2ccc(S(=O)(=O)Nc3nccs3)cc2)n1` gave HCV NS3 hel inh 2, TAAR1 antagonist -11, TAAR1 agonist 7, rCAG binder 12 and core dimer inh -2.
`COc1ccccc1N1CCN(C(=O)c2cc3c(s2)CCC3)CC1` gave HCV NS3 hel inh 7, TAAR1 antagonist 23, TAAR1 agonist 5, rCAG binder 4 and core dimer inh 74*.
`O=C(c1ccc(-c2nnc(Nc3ccccc3)c3ccccc23)cc1)N1C[C@H]2C[C@H](C1)c1cccc(=O)n1C2` gave HCV NS3 hel inh -1, TAAR1 antagonist -5, TAAR1 agonist 14, rCAG binder -1 and core dimer inh 60*.
For COC(=O)C[C@H]1CC[C@@H]2[C@H](COc3ccc(NS(C)(=O)=O)cc3C(=O)N2C)O1 the results were rCAG binder 0.
For CC1=CC(=O)c2c(O)ccc(O)c2C1=O the results were HCV NS3 hel inh 26 and core dimer inh 70*.
CCN(CC)S(=O)(=O)c1cccc(C(=O)Nc2nc3cc4c(cc3s2)OCCO4)c1 was read as HCV NS3 hel inh -67, TAAR1 antagonist 52*, TAAR1 agonist 4, rCAG binder 13 and core dimer inh 7.
Screening C[C@H](O)[C@@H]1C(=O)N2CCc3c([nH]c4cccc(-c5ccccc5)c34)[C@@H]2C[C@@H]1N(C)C(=O)C1CCCCC1 returned TAAR1 antagonist -15, TAAR1 agonist 1 and rCAG binder 6.
Cc1ccc(NC(=O)CN2C(=O)NC(C)(c3ccc(Cl)cc3)C2=O)cc1 (stereo not drawn) was read as HCV NS3 hel inh -16, TAAR1 antagonist 21, TAAR1 agonist 41*, rCAG binder 0 and core dimer inh 2.
`Cc1ccc(N=c2ssnc2Cl)cc1` gave HCV NS3 hel inh -25, TAAR1 antagonist 16, TAAR1 agonist 41*, rCAG binder -2 and core dimer inh 5.
For CC(C)Cc1ccc([C@H](C)C(=O)O)cc1 the results were TAAR1 antagonist 6, TAAR1 agonist 1, rCAG binder 0 and core dimer inh 7.
`O=C(O)c1ccc(CSc2nc3ccc(NC(=O)c4ccccc4C(=O)O)cc3s2)cc1` gave HCV NS3 hel inh 24, TAAR1 antagonist -2, TAAR1 agonist 4, rCAG binder 8 and core dimer inh 2.
For CCOC(=O)C1CCCN(Cc2nc3ccc([N+](=O)[O-])cc3c(=O)n2-c2ccc(OC)cc2OC)C1 (stereo not drawn) the results were HCV NS3 hel inh 6, TAAR1 antagonist 69*, TAAR1 agonist 46*, rCAG binder 1 and core dimer inh 8.
`Cc1cccc(OCc2nnc(SCC(=O)O)n2Cc2ccccc2)c1` gave HCV NS3 hel inh 15, TAAR1 antagonist -16, TAAR1 agonist 1, rCAG binder 11 and core dimer inh 0.
`CC(C)(C)OC(=O)N(Cc1ccccc1)Cc1ccc(OCc2cccc(NC(=O)C3CC3)c2)cc1` gave TAAR1 antagonist 53*, TAAR1 agonist 2 and rCAG binder 7.
Screening Fc1ccccc1Cn1ccc2ccc(-c3ccc4ccn(Cc5ccccc5)c4c3)cc21 returned rCAG binder 8.
`CC(C)CC1=C/C(=C/c2ccc(-c3ccccc3)o2)C(=O)O1` gave HCV NS3 hel inh 30, TAAR1 antagonist 11, TAAR1 agonist 1, rCAG binder 44* and core dimer inh 24.
